Experimental data: ChEMBL document CHEMBL4665899, “Exploring the Chemical Space of Benzothiazole-Based DNA Gyrase B Inhibitors” (ACS Med Chem Lett, 2020)
In brackets after ≈: the same amount, converted by molar mass.

Experiments:
DNA gyrase [1] = biological target: DNA gyrase (Escherichia coli, UniProt P0AES4+P0AES6); experiment: Inhibition of Escherichia coli DNA gyrase using relaxed pNO1 plasmid DNA as substrate incubated for 30 mins by fluorescence assay; format: protein-complex assay
[2] = biological target: DNA gyrase (Staphylococcus aureus) (UniProt P0A0K8+P20831); experiment: Inhibition of Staphylococcus aureus DNA gyrase assessed as enzyme residual activity at 10 uM using relaxed pNO1 plasmid DNA as substrate incubated for 30 mins by fluorescence assay relative to control; format: protein-complex assay
Sequence of DNA gyrase (Staphylococcus aureus) (P0A0K8 2-644 limits assumed): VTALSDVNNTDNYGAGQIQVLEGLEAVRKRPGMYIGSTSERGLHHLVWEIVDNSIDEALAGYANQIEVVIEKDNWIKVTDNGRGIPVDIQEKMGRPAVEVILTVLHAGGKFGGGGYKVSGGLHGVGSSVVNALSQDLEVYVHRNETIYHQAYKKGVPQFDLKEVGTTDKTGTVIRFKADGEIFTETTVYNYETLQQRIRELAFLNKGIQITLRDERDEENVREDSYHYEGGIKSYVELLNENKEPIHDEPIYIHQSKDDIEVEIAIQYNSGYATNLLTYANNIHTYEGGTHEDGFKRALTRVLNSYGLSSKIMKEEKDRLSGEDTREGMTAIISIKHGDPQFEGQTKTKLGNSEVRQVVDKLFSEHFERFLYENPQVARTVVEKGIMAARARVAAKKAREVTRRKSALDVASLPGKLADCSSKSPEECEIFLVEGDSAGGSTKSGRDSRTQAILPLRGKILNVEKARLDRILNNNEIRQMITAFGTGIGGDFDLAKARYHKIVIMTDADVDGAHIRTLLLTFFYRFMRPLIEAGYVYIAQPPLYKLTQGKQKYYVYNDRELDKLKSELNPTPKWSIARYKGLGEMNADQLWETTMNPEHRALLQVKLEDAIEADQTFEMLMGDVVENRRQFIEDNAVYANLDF
Sequence of DNA gyrase (Staphylococcus aureus) (P20831 whole entry partner): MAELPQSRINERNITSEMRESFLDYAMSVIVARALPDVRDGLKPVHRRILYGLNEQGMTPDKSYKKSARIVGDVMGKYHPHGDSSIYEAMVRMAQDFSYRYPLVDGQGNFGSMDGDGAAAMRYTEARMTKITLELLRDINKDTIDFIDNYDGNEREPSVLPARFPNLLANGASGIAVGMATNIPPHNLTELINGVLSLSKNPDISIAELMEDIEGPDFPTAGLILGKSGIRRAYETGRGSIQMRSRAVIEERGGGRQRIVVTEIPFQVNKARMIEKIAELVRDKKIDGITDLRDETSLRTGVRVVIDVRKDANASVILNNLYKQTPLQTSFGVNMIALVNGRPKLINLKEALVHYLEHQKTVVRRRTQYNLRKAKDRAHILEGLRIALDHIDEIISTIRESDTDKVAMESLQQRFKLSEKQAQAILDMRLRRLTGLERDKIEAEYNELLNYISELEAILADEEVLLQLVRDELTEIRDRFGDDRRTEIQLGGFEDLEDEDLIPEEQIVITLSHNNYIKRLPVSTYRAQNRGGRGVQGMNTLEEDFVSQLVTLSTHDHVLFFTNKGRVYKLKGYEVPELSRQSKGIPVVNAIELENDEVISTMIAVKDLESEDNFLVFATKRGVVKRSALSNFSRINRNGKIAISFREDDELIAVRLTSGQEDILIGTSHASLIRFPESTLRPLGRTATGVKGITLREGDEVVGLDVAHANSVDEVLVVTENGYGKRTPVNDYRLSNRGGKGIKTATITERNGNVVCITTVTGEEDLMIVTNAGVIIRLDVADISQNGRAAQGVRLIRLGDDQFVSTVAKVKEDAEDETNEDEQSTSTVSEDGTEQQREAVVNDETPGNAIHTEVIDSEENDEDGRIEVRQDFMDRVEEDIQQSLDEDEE

Escherichia coli [3] = experiment: Inhibition of Escherichia coli DNA topoisomerase 4 assessed as enzyme residual activity at 10 uM using supercoiled pNO1 plasmid DNA as substrate incubated for 30 mins by fluorescence assay relative to control
[4] = biological target: Topoisomerase IV (Staphylococcus aureus) (UniProt P0C1U9+P0C1S7); experiment: Inhibition of Staphylococcus aureus DNA topoisomerase 4 assessed as enzyme residual activity at 10 uM using supercoiled pNO1 plasmid DNA as substrate incubated for 30 mins by fluorescence assay relative to control; format: protein-complex assay
Enterococcus faecalis = experiment: Antibacterial activity against Enterococcus faecalis ATCC 29212 assessed as minimum inhibitory concentration required for >=90% inhibition of bacterial growth after 24 hrs by broth microdilution method; format: functional
Summary of the method: (§1)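 Strains were grown from cation-adjusted Mueller-Hinton agar slants into cation-adjusted MH broth at 37°C for 16-20 h at 100 rpm. Broth microdilution followed CLSI guidelines, with a final inoculum of 5×10^5 CFU/mL mixed 1:1 with compound in MH broth and incubated for 24 h at 37°C. Growth was read as A620 and expressed as percentage inhibition relative to untreated controls. Each plate included a ciprofloxacin positive control.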

Escherichia coli [5] = experiment: Antibacterial activity against Escherichia coli ATCC 25922 assessed as minimum inhibitory concentration required for >=90% inhibition of bacterial growth measured after 24 hrs by broth microdilution method; format: functional
Summary of the method: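 Cation-adjusted Mueller Hinton broth culture grown 16-20 h at 37°C with 100 rpm shaking. CLSI broth microdilution at a final inoculum of 5×10^5 CFU/mL, 8 concentrations from […], incubated 24 h at 37°C. A620 read and growth inhibition expressed as % of untreated controls. Ciprofloxacin positive control on every plate; n = 3.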

Pseudomonas aeruginosa = experiment: Antibacterial activity against Pseudomonas aeruginosa ATCC 27853 assessed as minimum inhibitory concentration required for >=90% inhibition of bacterial growth measured after 24 hrs by broth microdilution method; format: functional; summary of the method: as §1
Staphylococcus aureus = experiment: Antibacterial activity against Staphylococcus aureus ATCC 29213 assessed as minimum inhibitory concentration required for >=90% inhibition of bacterial growth measured after 24 hrs by broth microdilution method; format: functional; summary of the method: as §1
Escherichia coli [6] = experiment: Antibacterial activity against outer membrane impaired Escherichia coli JD17464 harboring lpxC mutant assessed as minimum inhibitory concentration required for >=90% inhibition of bacterial growth measured after 24 hrs by broth microdilution method; format: functional
Escherichia coli [7] = experiment: Antibacterial activity against efflux pump defective Escherichia coli JW5503 harbouring tolC mutant assessed as minimum inhibitory concentration required for >=90% inhibition of bacterial growth measured after 24 hrs by broth microdilution method; format: functional
[8] = Inhibition of Escherichia coli DNA topoisomerase 4 using supercoiled pNO1 plasmid DNA as substrate incubated for 30 mins by fluorescence assay
Topoisomerase IV = Topoisomerase IV (Staphylococcus aureus, UniProt P0C1S7+P0C1U9); experiment: Inhibition of Staphylococcus aureus DNA topoisomerase 4 using supercoiled pNO1 plasmid DNA as substrate incubated for 30 mins by fluorescence assay; format: protein-complex assay
Sequence of Topoisomerase IV (P0C1U9 whole entry): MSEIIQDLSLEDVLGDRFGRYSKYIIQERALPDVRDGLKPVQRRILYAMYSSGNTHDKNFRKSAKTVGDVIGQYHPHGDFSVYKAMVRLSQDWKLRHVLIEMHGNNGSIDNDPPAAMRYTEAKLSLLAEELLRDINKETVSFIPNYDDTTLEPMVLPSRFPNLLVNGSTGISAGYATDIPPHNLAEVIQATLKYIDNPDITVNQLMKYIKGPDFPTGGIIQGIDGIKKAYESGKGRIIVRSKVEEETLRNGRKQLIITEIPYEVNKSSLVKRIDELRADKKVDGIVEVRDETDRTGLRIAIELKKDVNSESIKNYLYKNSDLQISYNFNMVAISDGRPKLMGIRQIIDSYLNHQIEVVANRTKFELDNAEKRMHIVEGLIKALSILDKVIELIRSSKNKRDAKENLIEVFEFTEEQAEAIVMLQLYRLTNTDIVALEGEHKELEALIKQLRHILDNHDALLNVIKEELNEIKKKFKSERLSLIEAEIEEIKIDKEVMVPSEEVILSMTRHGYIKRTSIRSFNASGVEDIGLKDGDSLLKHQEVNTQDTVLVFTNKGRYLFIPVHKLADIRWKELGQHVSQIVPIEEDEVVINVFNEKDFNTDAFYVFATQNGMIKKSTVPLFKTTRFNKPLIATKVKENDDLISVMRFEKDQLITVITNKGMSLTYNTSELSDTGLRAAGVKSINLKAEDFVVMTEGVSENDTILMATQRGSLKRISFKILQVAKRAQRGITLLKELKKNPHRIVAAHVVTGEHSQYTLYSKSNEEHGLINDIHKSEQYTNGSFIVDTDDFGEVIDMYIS
Sequence of Topoisomerase IV (P0C1S7 whole entry): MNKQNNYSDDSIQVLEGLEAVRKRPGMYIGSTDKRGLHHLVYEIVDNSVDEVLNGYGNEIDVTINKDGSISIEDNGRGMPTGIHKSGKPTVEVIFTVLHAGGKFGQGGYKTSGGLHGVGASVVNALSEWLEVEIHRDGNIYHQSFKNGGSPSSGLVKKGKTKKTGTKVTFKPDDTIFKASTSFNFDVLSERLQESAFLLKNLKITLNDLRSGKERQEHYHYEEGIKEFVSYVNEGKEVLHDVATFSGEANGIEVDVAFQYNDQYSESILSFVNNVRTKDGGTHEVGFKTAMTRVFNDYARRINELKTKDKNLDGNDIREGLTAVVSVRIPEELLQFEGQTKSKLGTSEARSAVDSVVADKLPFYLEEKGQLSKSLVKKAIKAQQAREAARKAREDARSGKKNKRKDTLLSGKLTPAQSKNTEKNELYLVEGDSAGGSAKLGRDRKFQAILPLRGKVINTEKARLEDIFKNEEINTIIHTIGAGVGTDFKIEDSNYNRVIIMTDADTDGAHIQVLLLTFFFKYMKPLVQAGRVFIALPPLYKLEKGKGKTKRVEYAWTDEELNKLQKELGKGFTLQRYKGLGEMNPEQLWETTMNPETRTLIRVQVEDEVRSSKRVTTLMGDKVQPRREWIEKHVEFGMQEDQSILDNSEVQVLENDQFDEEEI

DNA gyrase [9] = biological target: DNA gyrase (Staphylococcus aureus, UniProt P0A0K8+P20831); experiment: Inhibition of Staphylococcus aureus DNA gyrase using relaxed pNO1 plasmid DNA as substrate incubated for 30 mins by fluorescence assay; format: protein-complex assay
Sequence of DNA gyrase (Staphylococcus aureus, UniProt P0A0K8+P20831) (P0A0K8 whole entry): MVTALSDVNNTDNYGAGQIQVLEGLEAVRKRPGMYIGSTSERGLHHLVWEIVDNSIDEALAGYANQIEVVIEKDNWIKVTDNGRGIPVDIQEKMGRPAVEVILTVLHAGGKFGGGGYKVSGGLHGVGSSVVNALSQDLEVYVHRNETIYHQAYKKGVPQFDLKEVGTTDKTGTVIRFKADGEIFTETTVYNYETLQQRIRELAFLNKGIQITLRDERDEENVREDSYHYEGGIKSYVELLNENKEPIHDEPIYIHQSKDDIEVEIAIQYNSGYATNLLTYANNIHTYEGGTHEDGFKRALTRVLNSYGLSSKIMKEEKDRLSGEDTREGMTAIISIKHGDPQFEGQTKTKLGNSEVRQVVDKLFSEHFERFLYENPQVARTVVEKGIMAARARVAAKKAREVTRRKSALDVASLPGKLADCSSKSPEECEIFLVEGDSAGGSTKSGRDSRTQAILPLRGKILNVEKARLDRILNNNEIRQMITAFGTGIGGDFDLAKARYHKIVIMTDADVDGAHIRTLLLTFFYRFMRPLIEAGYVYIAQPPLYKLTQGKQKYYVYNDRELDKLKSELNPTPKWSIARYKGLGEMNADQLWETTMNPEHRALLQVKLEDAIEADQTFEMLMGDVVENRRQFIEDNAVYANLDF
Sequence of DNA gyrase (Staphylococcus aureus, UniProt P0A0K8+P20831) (P20831 whole entry): as the sequence (P20831 whole entry partner) above

O=C(O)CC(=O)Nc1ccc2nc(NC(=O)c3cc(Br)c(Br)[nH]3)[nH]c2c1
IC50 (DNA gyrase [1]): 1500 nM | Activity [2]: 100% | Activity (Escherichia coli [3]): 100% | Activity [4]: 100% | MIC (Enterococcus faecalis): > 50 µM | MIC (Escherichia coli [5]): > 50 µM | MIC (Pseudomonas aeruginosa): > 50 µM | MIC (Staphylococcus aureus): > 50 µM | MIC (Escherichia coli [6]): > 50 µM | MIC (Escherichia coli [7]): > 50 µM

Cc1[nH]c(C(=O)Nc2nc3ccc(NC(=O)C(=O)O)cc3s2)c(Cl)c1Cl
IC50 [8]: 75 nM | IC50 (Topoisomerase IV): 290 nM | MIC (Enterococcus faecalis): > 50 µM | MIC (Pseudomonas aeruginosa): > 50 µM | MIC (Staphylococcus aureus): > 50 µM | MIC (Escherichia coli [6]): > 50 µM

CCOC(=O)C(=O)Nc1ccc2nc(NC(=O)c3cc(Br)c(Br)[nH]3)[nH]c2c1
IC50 (DNA gyrase [1]): 4000 nM | Activity [2]: 100% | Activity (Escherichia coli [3]): 100% | Activity [4]: 100% | MIC (Enterococcus faecalis): > 50 µM | MIC (Escherichia coli [5]): > 50 µM | MIC (Pseudomonas aeruginosa): > 50 µM | MIC (Staphylococcus aureus): > 50 µM | MIC (Escherichia coli [6]): > 50 µM | MIC (Escherichia coli [7]): > 50 µM

Cc1[nH]c(C(=O)Nc2nc3ccc(NC(N)=O)cc3s2)c(Cl)c1Cl
IC50 (DNA gyrase [1]): 26 nM | IC50 (DNA gyrase [9]): 1300 nM | IC50 [8]: 5200 nM | IC50 (Topoisomerase IV): 5800 nM | MIC (Enterococcus faecalis): > 50 µM | MIC (Escherichia coli [5]): > 50 µM | MIC (Pseudomonas aeruginosa): > 50 µM | MIC (Staphylococcus aureus): > 50 µM | MIC (Escherichia coli [6]): > 50 µM | MIC (Escherichia coli [7]): 1.56 µM (≈ 0.599 µg/mL)

Cc1[nH]c(C(=O)Nc2nc3ccc(NC(=O)c4ccncc4)cc3s2)c(Cl)c1Cl
IC50 (DNA gyrase [1]): 2500 nM | Activity [2]: 100% | Activity (Escherichia coli [3]): 100% | Activity [4]: 100% | MIC (Enterococcus faecalis): > 50 µM | MIC (Escherichia coli [5]): > 50 µM | MIC (Pseudomonas aeruginosa): > 50 µM | MIC (Staphylococcus aureus): > 50 µM | MIC (Escherichia coli [6]): > 50 µM | MIC (Escherichia coli [7]): > 50 µM

COC(=O)CC(=O)Nc1ccc2nc(NC(=O)c3cc(Br)c(Br)[nH]3)[nH]c2c1
IC50 (DNA gyrase [1]): 7000 nM | Activity [2]: 100% | Activity (Escherichia coli [3]): 100% | Activity [4]: 100% | MIC (Enterococcus faecalis): > 50 µM | MIC (Escherichia coli [5]): > 50 µM | MIC (Pseudomonas aeruginosa): > 50 µM | MIC (Staphylococcus aureus): > 50 µM | MIC (Escherichia coli [6]): > 50 µM | MIC (Escherichia coli [7]): > 50 µM

CC(=O)Nc1nc2ccc(NC(=O)c3[nH]c(C)c(Cl)c3Cl)cc2s1
IC50 (DNA gyrase [1]): 66 nM | IC50 (DNA gyrase [9]): 35400 nM | Activity (Escherichia coli [3]): 100% | Activity [4]: 100% | MIC (Enterococcus faecalis): > 50 µM | MIC (Escherichia coli [5]): > 50 µM | MIC (Pseudomonas aeruginosa): > 50 µM | MIC (Staphylococcus aureus): > 50 µM | MIC (Escherichia coli [6]): > 50 µM | MIC (Escherichia coli [7]): > 50 µM

Cc1[nH]c(C(=O)Nc2nc3ccc(N)cc3s2)c(Cl)c1Cl
IC50 (DNA gyrase [1]): 16000 nM | Activity [2]: 60% | Activity (Escherichia coli [3]): 100% | Activity [4]: 100%

CCOC(=O)C(=O)Nc1ccc2nc(NC(=O)c3[nH]c(C)c(Cl)c3Cl)sc2c1
IC50 (DNA gyrase [1]): 48 nM | Activity [2]: 100% | Activity (Escherichia coli [3]): 100% | Activity [4]: 100% | MIC (Enterococcus faecalis): > 50 µM | MIC (Escherichia coli [5]): > 50 µM | MIC (Pseudomonas aeruginosa): > 50 µM | MIC (Staphylococcus aureus): > 50 µM | MIC (Escherichia coli [6]): > 50 µM | MIC (Escherichia coli [7]): 50 µM (≈ 22.1 µg/mL)

CC(=O)Nc1ccc2nc(NC(=O)c3[nH]c(C)c(Cl)c3Cl)sc2c1
IC50 (DNA gyrase [1]): 9.5 nM | IC50 (DNA gyrase [9]): 400 nM | IC50 [8]: 4600 nM | IC50 (Topoisomerase IV): 1600 nM | MIC (Enterococcus faecalis): 3.13 µM (≈ 1.2 µg/mL) | MIC (Escherichia coli [5]): > 50 µM | MIC (Pseudomonas aeruginosa): > 50 µM | MIC (Staphylococcus aureus): > 50 µM | MIC (Escherichia coli [6]): > 50 µM | MIC (Escherichia coli [7]): 0.78 µM (≈ 0.299 µg/mL)

Cc1[nH]c(C(=O)Nc2ccc3nc(NC(=O)C(=O)O)sc3c2)c(Cl)c1Cl
IC50 (DNA gyrase [1]): 29 nM | IC50 (DNA gyrase [9]): 250 nM | IC50 [8]: 6400 nM | IC50 (Topoisomerase IV): 910 nM | MIC (Enterococcus faecalis): > 50 µM | MIC (Pseudomonas aeruginosa): > 50 µM | MIC (Staphylococcus aureus): > 50 µM | MIC (Escherichia coli [6]): > 50 µM

Cc1[nH]c(C(=O)Nc2nc3ccc(NC(=O)CCNC(=O)OC(C)(C)C)cc3s2)c(Cl)c1Cl
IC50 (DNA gyrase [1]): 110 nM | IC50 (DNA gyrase [9]): 780 nM | Activity (Escherichia coli [3]): 100% | Activity [4]: 100% | MIC (Enterococcus faecalis): > 50 µM | MIC (Escherichia coli [5]): > 50 µM | MIC (Pseudomonas aeruginosa): > 50 µM | MIC (Staphylococcus aureus): > 50 µM | MIC (Escherichia coli [6]): > 50 µM | MIC (Escherichia coli [7]): > 50 µM

O=C(O)C(=O)Nc1ccc2nc(NC(=O)c3cc(Br)c(Br)[nH]3)sc2c1
IC50 (Topoisomerase IV): 10000 nM

Cc1[nH]c(C(=O)Nc2nc3ccc(NC(=O)CNC(=O)OC(C)(C)C)cc3s2)c(Cl)c1Cl
IC50 (DNA gyrase [1]): 29 nM | IC50 (DNA gyrase [9]): 260 nM | Activity (Escherichia coli [3]): 60% | Activity [4]: 100% | MIC (Enterococcus faecalis): 3.13 µM (≈ 1.56 µg/mL) | MIC (Escherichia coli [5]): > 50 µM | MIC (Pseudomonas aeruginosa): > 50 µM | MIC (Staphylococcus aureus): > 50 µM | MIC (Escherichia coli [6]): > 50 µM | MIC (Escherichia coli [7]): 0.78 µM (≈ 0.389 µg/mL)

Cc1[nH]c(C(=O)Nc2nc3ccc(NC(=O)CN)cc3s2)c(Cl)c1Cl
IC50 (DNA gyrase [1]): 280 nM | IC50 (DNA gyrase [9]): 380 nM | Activity (Escherichia coli [3]): 100% | Activity [4]: 100% | MIC (Enterococcus faecalis): 6.25 µM (≈ 2.49 µg/mL) | MIC (Escherichia coli [5]): > 50 µM | MIC (Pseudomonas aeruginosa): > 50 µM | MIC (Staphylococcus aureus): 25 µM (≈ 9.96 µg/mL) | MIC (Escherichia coli [6]): > 50 µM | MIC (Escherichia coli [7]): 3.13 µM (≈ 1.25 µg/mL)

CCOC(=O)C(=O)Nc1nc2ccc(NC(=O)c3[nH]c(C)c(Cl)c3Cl)cc2s1
IC50 (DNA gyrase [1]): 290 nM | Activity [2]: 69% | Activity (Escherichia coli [3]): 100% | Activity [4]: 100% | MIC (Enterococcus faecalis): > 50 µM | MIC (Escherichia coli [5]): > 50 µM | MIC (Pseudomonas aeruginosa): > 50 µM | MIC (Staphylococcus aureus): > 50 µM | MIC (Escherichia coli [6]): > 50 µM | MIC (Escherichia coli [7]): > 50 µM

Cc1[nH]c(C(=O)Nc2nc3ccc(NC(=O)CCN)cc3s2)c(Cl)c1Cl
IC50 (DNA gyrase [1]): 110 nM | IC50 (DNA gyrase [9]): 1500 nM | IC50 [8]: 10000 nM | IC50 (Topoisomerase IV): 290 nM | MIC (Enterococcus faecalis): 12.5 µM (≈ 5.15 µg/mL) | MIC (Escherichia coli [5]): > 50 µM | MIC (Pseudomonas aeruginosa): > 50 µM | MIC (Staphylococcus aureus): > 50 µM | MIC (Escherichia coli [6]): > 50 µM | MIC (Escherichia coli [7]): 12.5 µM (≈ 5.15 µg/mL)

O=C(O)c1cn(C2CC2)c2cc(N3CCNCC3)c(F)cc2c1=O [CIPROFLOXACIN]
MIC (Escherichia coli [5]): 0.05 µM (≈ 0.0166 µg/mL)

COC(=O)CC(=O)Nc1nc2ccc(NC(=O)c3[nH]c(C)c(Cl)c3Cl)cc2s1
IC50 (DNA gyrase [1]): 200 nM | Activity [2]: 59% | Activity (Escherichia coli [3]): 100% | Activity [4]: 48% | MIC (Enterococcus faecalis): > 50 µM | MIC (Escherichia coli [5]): > 50 µM | MIC (Pseudomonas aeruginosa): > 50 µM | MIC (Staphylococcus aureus): > 50 µM | MIC (Escherichia coli [6]): > 50 µM | MIC (Escherichia coli [7]): 1.56 µM (≈ 0.688 µg/mL)

O=C(O)C(=O)Nc1ccc2nc(NC(=O)c3cc(Br)c(Br)[nH]3)[nH]c2c1
IC50 (DNA gyrase [1]): 600 nM | IC50 (DNA gyrase [9]): 80000 nM | IC50 [8]: 12000 nM | IC50 (Topoisomerase IV): 31000 nM | MIC (Enterococcus faecalis): > 50 µM | MIC (Pseudomonas aeruginosa): > 50 µM | MIC (Staphylococcus aureus): > 50 µM | MIC (Escherichia coli [6]): > 50 µM
